Source: PubChem
T cruzi inh = T. cruzi replication inhibition; T. cruzi beta-gal in NIH3T3, luminescence, 90 h; inhibition, % (concentration not given with the values); 300,000 compounds, 1.4% hits; AID 1885;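 active = mean inhibition across valid replicates above about 55%, limit read from the data; inconclusive = mean below that limit but half or more replicates reach it; inactive = mean below it, under half of replicates reach it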;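 note: signal also drops with host cell toxicity which is not excluded here; 0% = plate median of DMSO wells and 100% = zero luminescence signal; higher percent means less beta-gal luminescence so fewer parasites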
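Incubation – ≥90 h infection period, 3 h prior cell attachment · System – NIH/3T3 fibroblasts plus reporter T. cruzi · Doses – compound pinned at 50 nL/well, DMSO · Read-out basis – percent inhibition of parasite-derived β-gal signal · Signal – luminescent β-galactosidase signal after 60 min lysis · Also added – 5000 T. cruzi trypomastigotes/well · Medium – Low-serum DMEM with 2% FBS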
Beta cell apopt = blocks beta cell apoptosis. INS-1E cytokine-induced death, ATP luminescence, 48 h; percent of positive-control rescue, neutral wells zero. protection from apoptosis, % (no concentration beside the values). 300,000 compounds, 0.8% hits. AID 435005;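 active = Every replicate reaches about 75%, or at least half do and their mean reaches it too, limit read from the data; inconclusive = At least half of replicates reach the limit but their mean does not; inactive = Under half of replicates reach the limit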;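 note: 0% = cytokine-treated negative control wells and 100% = positive control rescue; higher means more ATP so stronger rescue from cytokine killing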
Mdm2-MdmX inh = human Mdm2/MdmX binding inhibition; SaOS-2 split-luciferase Mdm2/MdmX complementation, luminescence; inhibition, % at 8 µM; 330,000 compounds, 3% hits;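 active = inhibition of at least 50% at 8 µM in the primary screen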
Target sequence (O15151 whole entry, looked up): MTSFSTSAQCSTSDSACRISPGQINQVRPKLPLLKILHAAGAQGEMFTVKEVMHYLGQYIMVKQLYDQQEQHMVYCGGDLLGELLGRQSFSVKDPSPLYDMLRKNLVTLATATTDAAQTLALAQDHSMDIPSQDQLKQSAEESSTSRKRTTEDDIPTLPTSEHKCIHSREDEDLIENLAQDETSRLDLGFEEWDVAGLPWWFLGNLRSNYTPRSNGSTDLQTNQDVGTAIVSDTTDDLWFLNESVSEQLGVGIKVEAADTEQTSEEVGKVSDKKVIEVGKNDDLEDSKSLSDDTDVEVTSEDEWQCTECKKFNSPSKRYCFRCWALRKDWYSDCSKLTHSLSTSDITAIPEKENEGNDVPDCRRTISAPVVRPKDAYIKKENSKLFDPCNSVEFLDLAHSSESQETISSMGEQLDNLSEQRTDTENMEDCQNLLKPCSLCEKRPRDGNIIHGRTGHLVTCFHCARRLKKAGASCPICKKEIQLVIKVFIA
Target sequence (Q00987 whole entry, looked up): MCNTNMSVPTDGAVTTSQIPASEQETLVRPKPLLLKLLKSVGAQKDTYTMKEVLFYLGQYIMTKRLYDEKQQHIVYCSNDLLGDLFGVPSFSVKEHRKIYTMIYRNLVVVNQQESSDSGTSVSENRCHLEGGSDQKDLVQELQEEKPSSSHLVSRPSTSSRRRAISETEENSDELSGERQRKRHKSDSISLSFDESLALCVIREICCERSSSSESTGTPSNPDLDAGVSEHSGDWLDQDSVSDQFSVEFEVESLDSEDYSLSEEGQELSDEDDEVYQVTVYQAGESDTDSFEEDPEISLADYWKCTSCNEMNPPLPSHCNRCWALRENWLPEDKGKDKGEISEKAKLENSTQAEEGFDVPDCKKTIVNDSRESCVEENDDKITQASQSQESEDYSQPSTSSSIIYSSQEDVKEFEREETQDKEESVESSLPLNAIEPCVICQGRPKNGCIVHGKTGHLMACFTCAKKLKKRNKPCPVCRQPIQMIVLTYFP
L major viab = reduces viability of Leishmania major promastigotes; resazurin fluorescence viability; inhibition, % at 10 µM; 200,000 compounds, 9% hits; in the data active = inhibition above about 50%;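 note: promastigotes grown with compound for 44 hours at 28 °C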
CSC inhib = blocks cancer stem cells. 300,000 compounds, 1.1% hits. inhibition, % at 7.5 µM. AID 2717. cancer stem cell-like cells viability, luminescence; in the data active = inhibition above about 75%; inconclusive = no clear call, values can overlap the other calls; tested in HMLE shEcad cells
SKKanGAS inh = SKKanGAS growth inhibition; S. pyogenes SKKanGAS, kanamycin growth, BacTiter-Glo, 6 h; inhibition, % at 7.5 µM; 300,000 compounds, 1.3% hits;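 active = mean replicate score, as percent of positive control median, at least 50; inconclusive = mean below 50 but one replicate at or above 50; inactive = mean and every replicate below 50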;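 note: strain carries kanamycin resistance gene driven by streptokinase promoter and grows in 40 µg/ml kanamycin; loss of luminescence reflects streptokinase promoter inhibition or plain growth inhibition; 0% = median of DMSO wells and 100% = positive control at its reference dose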
An asterisk follows results filed as active; ? = inconclusive; nt = no result given. Only some compounds are listed: those with a hit (about 9.4% of all), similar ones and a draw of the others.

SMILES | T cruzi inh | Beta cell apopt | Mdm2-MdmX inh | L major viab | CSC inhib | SKKanGAS inh
Cc1cccc(NC(=O)Nc2c(C)n(C)n(-c3ccccc3)c2=O)c1C | 16 | -3 | 7 | nt | -5 | 0
CCCCCC(=O)NC(=S)NC1C2CC3CC(C2)CC1C3 (stereo unspecified) | 30 | nt | 36 | nt | 57 | 83*
O=C(CN1CCN(c2ccccn2)CC1)Nc1ccc(F)cc1F | -7 | -3 | -9 | nt | 0 | -2
Cc1ccc(N(CC(=O)Nc2cc(C)cc(C)c2)S(=O)(=O)c2c(C)noc2C)cc1 | 26 | 102* | 32 | nt | 10 | 7
O=C(CCCC(=O)N(c1ccc(F)cc1)C(C(=O)NC1CCCC1)c1ccc(O)cc1)Nc1ccccn1 (stereo unspecified) | 7 | 4 | 11 | nt | 4 | 2
CC(=O)N1CCC(=NNc2ccnc3cc(Cl)ccc23)CC1 | 1 | -7 | -39 | 86* | -6 | 8
O=C(CSc1nc2c(sc3ccccc32)c(=O)n1CCCN1CCOCC1)NC1CCCC1 | -8 | 0 | -5 | 3 | -14 | 4
CC1=CC(C)(C)Nc2ccc(OC(=O)c3cccnc3)cc21 | -23 | -6 | 22 | 101* | 25 | 7
COCc1cc(CN2CCN(CCc3ccccc3)C(CCO)C2)ccc1OC (stereo unspecified) | 4 | nt | 6 | nt | -1 | -3
Cn1c(=O)c2ncn(CC(=O)N=Nc3c(O)[nH]c4ccccc34)c2n(C)c1=O | -12 | -6 | 4 | -1 | 4 | 7
COC(=O)c1ccc(CSc2nc3c(c(=O)n2-c2ccc(C)cc2)SCC3)o1 | 25 | 10 | -13 | 97* | nt | 5
CNCC(=O)N1CCN(c2ncc(C(F)(F)F)cc2Cl)CC1 | 24 | -4 | 17 | 71* | 6 | 1
Cc1ccc2c(c1)N(CC(=O)NCCCN1CCN(C)CC1)C(=O)CO2 | 9 | -1 | -35 | nt | nt | 1
Cc1no[n+]([O-])c1COc1cccc(/C=C2\N=C(c3ccccc3)OC2=O)c1 | -1 | nt | 0 | 64* | nt | 2
Cc1ccc(C(=O)NCC(=O)OC(C)C(=O)NC2CCCc3ccccc32)cc1 (stereo unspecified) | -1 | -3 | 8 | nt | 2 | 7
COc1ccccc1NC(=O)C(=O)/C=C(\O)c1ccccc1 | 1 | 3 | -2 | nt | -5 | 3
CCCCOc1ncnc2c1[nH]c1ccc(F)cc12 | -23 | 110* | 9 | 24 | ? | -7
O=C(/C=C/c1cccc2ccccc12)c1ccncc1 | 32 | 32 | nt | 100* | 52 | 10
Cc1ccc(NC(=O)/C=C/c2ccc([N+](=O)[O-])s2)cc1 | 31 | 4 | -14 | 97* | 10 | 4
CCCC(c1nnnn1Cc1cccs1)N1CCN(c2nc3ccccc3s2)CC1 (stereo unspecified) | 23 | 26 | 33 | 97* | 3 | 23
O=C(Cc1ccccc1)NCCc1ccc(Cl)cc1Cl | 18 | -2 | 12 | 54* | nt | 11
Cc1ccc(OCC(=O)Nc2cc(S(=O)(=O)N3CCCCC3)ccc2N2CCN(C)CC2)c(C)c1 | 60* | 11 | 40 | nt | 14 | -2
COc1ccc(/C=C/C(=O)Nc2ccncc2)cc1OC | 23 | -13 | 24 | 3 | 27 | -4
O=C(O)c1ccccc1SC1CC(=O)N(c2ccccc2)C1=O (stereo unspecified) | -14 | -10 | -30 | 51* | -6 | 3
Cc1cc(Br)ccc1OCC(=O)NNC(=O)Cc1ccccc1 | -5 | 0 | 14 | -6 | 11 | -1
SMILES | T cruzi inh | Beta cell apopt | Mdm2-MdmX inh | L major viab | CSC inhib | SKKanGAS inh
Cc1[nH]c2ccccc2c1C(=O)CSc1ccccc1 | 16 | -7 | -29 | 5 | 4 | -6
CC(C)NC(=O)NC(=O)CSc1nnc(COc2ccccc2F)n1C(C)C1CC2CCC1C2 (stereo unspecified) | 42 | nt | 32 | 51* | nt | 51*
CCNCc1cc(Cl)c(OCc2ccccc2)c(OCC)c1 | 5 | 2 | 38 | 100* | -8 | -8
CCOc1ccc(Nc2oc(-c3ccco3)nc2C#N)cc1 | 11 | 2 | 8 | 25 | nt | 0
CC(=O)NN1C(=O)c2ccc3c4c(ccc(c24)C1=O)C(=O)N(NC(C)=O)C3=O | 5 | 108* | 39 | nt | 42 | 22
CO/N=C/c1c(-c2ccc(Cl)cc2)nc2cc(C)ccn12 | 21 | -2 | 18 | 61* | -9 | -8
COC(=O)c1ccc2c(c1)N(Cc1ccccc1F)C(=O)c1ccccc1S2=O (stereo unspecified) | -6 | -5 | 21 | 100* | 15 | -4
O=C(COC(=O)c1ccc(Br)o1)NCc1ccc(Cl)cc1 | nt | -3 | 5 | nt | 0 | nt
COc1cc(NC(=O)c2ccnc(N)c2)cc(C(=O)Nc2cccc(C(F)(F)F)c2)c1 | -14 | 1 | 24 | nt | 97* | 5
NS(=O)(=O)c1ccc(NCc2cc(Cl)ccc2OCc2ccc(F)cc2)cc1 | -20 | 9 | 26 | 54* | 5 | 14
CNCc1c(OCc2ccccc2F)ccc2ccccc12 | 16 | 4 | 25 | 56* | 8 | 4
COc1ccc(F)cc1C(=O)C1CCCN(Cc2ccc(Oc3ncccn3)cc2)C1 (stereo unspecified) | 50 | 7 | -1 | 21 | 3 | 4
O=C(NC1CC2CCCC(C1)N2C(=S)Nc1ccccc1)C1CC1 (stereo unspecified) | -2 | -3 | -14 | nt | 16 | 2
CN(C(=O)c1ccc(NC(=O)Cc2cccc(NC(=O)C3CCN(C(=O)c4ccccc4)CC3)c2)cc1)C1CCCC1 | nt | 4 | 12 | nt | 14 | nt
CN1CCN(CC(=O)N(Cc2c(C#N)c3ccccc3n2C)c2ccccc2)CC1 | 7 | -6 | 25 | 100* | -13 | -6
CCOC(=O)CNC(=O)CSc1ccc(-c2nc3ccccc3[nH]2)cn1 | -5 | 5 | -25 | nt | -3 | -2
O=C(NCc1ccco1)c1ccc2c(c1)N(Cc1ccccc1)CCS2 | -5 | -1 | -9 | nt | 129* | 8
CCOc1nc(NCc2ccco2)nc(Nc2ccc(OC)cc2)n1 | 17 | 3 | -10 | 84* | -4 | -10
CCn1ccnc1CNCc1cn(-c2cc(C)ccc2C)nc1-c1ccccc1 | 8 | 20 | 11 | 65* | -8 | ?
Cn1nnnc1SCC(=O)N1CCN(S(=O)(=O)c2ccccc2)CC1 | -11 | -2 | -7 | 9 | -1 | -6
OCCNc1nc(Nc2ccccc2)nc(Nc2ccccc2)n1 | 3 | 2 | 22 | 28 | 1 | -1
CC(C)(C)SCCNC(=O)Nc1ccccc1 | -12 | -1 | -26 | 54* | -22 | 2
CC(C(=O)OCC(=O)NC1CCCCC1)N1C(=O)c2ccccc2C1=O (stereo unspecified) | nt | -4 | 9 | nt | -16 | nt
N=c1c2ccccc2nnn1-c1cccc(C(F)(F)F)c1 | 4 | 8 | 26 | -1 | -11 | -5
